Source: PubChem BioAssay
This is a sample that favours compounds with a hit; in the whole collection about 1.8% have one here.
LMPTP block: blocks human LMPTP phosphatase; AID 651560; recombinant LMPTP-A, OMFP fluorogenic substrate, fluorescence intensity; actives 0.22% (n = 360,000); inhibition, % at 20 µM; P24666;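 active means compounds that cut the enzyme signal by at least half of the control window in the single-dose screen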;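 further: plate controls were DMSO wells with enzyme plus substrate for no effect and substrate without enzyme for full effect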
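Assay system: LMPTP-A, protein tyrosine phosphatase of low molecular weight / Medium: pH 6.0 Bis-Tris buffer with DTT and Triton X-100 / Schedule: 50 min enzyme reaction at room temperature, protected from light / Measured by: endpoint fluorescence intensity from OMFP dephosphorylation / Read-out basis: % inhibition relative to no-enzyme and uninhibited control wells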
SUMO1-SIM PPI: alters human SUMO1 binding to SIM partners | P63165 | SUMO1 binding to a labelled peptide, TR-FRET, 1 h | inhibition, % at 20 µM | actives 0.33% (n = 360,000) | AID 602429; in the data active means inhibition above about 37%
Scp-1 inhibitor: inhibitors of human Scp-1 phosphatase; Q9GZU7; Recombinant Scp1, phosphopeptide, malachite green phosphate absorbance; inhibition, % at 20 µM; actives 0.88% (n = 340,000);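 active means inhibition above about 50% at 20 µM, limit read from the data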;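 further: plate controls were DMSO wells with enzyme for no effect and wells lacking enzyme for full effect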
Target sequence (Q9GZU7 76-261 limits assumed): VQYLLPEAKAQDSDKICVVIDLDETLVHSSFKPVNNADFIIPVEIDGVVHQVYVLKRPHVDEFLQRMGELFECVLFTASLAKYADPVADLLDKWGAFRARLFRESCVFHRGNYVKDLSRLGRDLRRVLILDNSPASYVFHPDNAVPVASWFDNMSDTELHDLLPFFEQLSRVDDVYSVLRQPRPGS
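assay system = SCP-1 phosphatase catalytic domain, residues 76-261 | buffer or medium = 50 mM Tris acetate pH 5.5, 0.005% Tween-20, 10 mM MgCl2 | incubation = enzyme reaction 45 min at room temperature, colour 5 min, stabilisation 30 min | signal = Phosphate-binding colour reagent, absorbance read at 630 nm | measure = % inhibition at 20 µM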
DNMT1 inh: inhibitors of human DNMT1. P26358. DNMT1 molecular beacon, Hinp1I cleavage, fluorescence. actives 0.83% (n = 360,000). inhibition (reported as % activation of signal), % at 10 µM. AID 588458; in the data active means inhibition above about 50%
STEP block: inhibitors of human striatal-enriched phosphatase STEP; recombinant STEP, OMFP fluorogenic substrate, fluorescence; inhibition, % at 20 µM; actives 0.25% (n = 360,000);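 active means inhibition at 20 µM, scaled per plate between control wells, above about 37%, limit read from the data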;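 further: 0% = DMSO with enzyme and substrate and 100% = substrate only without enzyme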
Target sequence (P54829 whole entry, looked up): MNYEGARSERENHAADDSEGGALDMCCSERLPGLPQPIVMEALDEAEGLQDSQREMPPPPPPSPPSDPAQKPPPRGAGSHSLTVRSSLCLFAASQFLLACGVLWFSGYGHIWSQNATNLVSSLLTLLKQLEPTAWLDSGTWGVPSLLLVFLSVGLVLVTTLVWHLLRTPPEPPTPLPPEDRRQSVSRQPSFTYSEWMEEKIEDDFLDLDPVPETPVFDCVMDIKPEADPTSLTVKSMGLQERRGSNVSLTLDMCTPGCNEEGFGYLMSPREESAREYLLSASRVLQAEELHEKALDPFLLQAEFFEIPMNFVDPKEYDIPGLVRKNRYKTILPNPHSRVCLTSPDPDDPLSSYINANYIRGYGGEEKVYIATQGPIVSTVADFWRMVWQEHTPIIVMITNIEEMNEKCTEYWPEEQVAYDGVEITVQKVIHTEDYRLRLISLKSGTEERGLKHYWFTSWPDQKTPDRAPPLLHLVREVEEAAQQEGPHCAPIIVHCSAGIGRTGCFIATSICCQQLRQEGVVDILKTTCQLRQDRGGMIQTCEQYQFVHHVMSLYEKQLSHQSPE
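Material: STEP (striatal-enriched tyrosine phosphatase) enzyme, cell-free | Medium: 50 mM Bis-Tris pH 6.0 with 2.5 mM DTT and 0.005% Tween 20 | Read-out: Percent inhibition scaled to no-enzyme and uninhibited-enzyme controls, plate-pattern corrected | Signal: Fluorescence read at 480 nm ex / 540 nm em | Times: 20 min reaction, room temperature, in the dark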
HKDC1 inhibitor: blocks human hexokinase HKDC1 activity; actives 0.16% (n = 340,000); Q2TB90; recombinant HKDC1, G6PDH/diaphorase resazurin coupled fluorescence; inhibition, % at 20 µM;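 active means inhibition above about 35% when tested at 20 µM, limit read from the data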;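 further: plate controls were DMSO wells with enzyme for no effect and DMSO wells lacking enzyme for full effect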
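Material: recombinant HKDC1 hexokinase; Amount: HKDC1 at 5 µg/mL; Medium: Tris pH 8.0 buffer with MgCl2, Tween-20, BSA, BME; Schedule: 90 min reaction incubation at room temperature, dark; Technique: coupled resazurin fluorescence, excitation 525 nm, emission 613 nm.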
Scp-1 conf: Scp-1 (human) inhibition, single-dose confirmed | inhibition, % at 20 µM | shares compounds with Scp-1 inhibitor | recombinant SCP-1 catalytic domain, phosphate release, malachite green absorbance | actives 61% (n = 2,500);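 active means inhibition of at least 30% at 20 µM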;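 further: plate controls were DMSO with enzyme for no effect and buffer wells lacking enzyme for full effect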
Scp-1 MG ctr: counter-screen for Scp-1 inhibitors: colorimetric interference | shares compounds with Scp-1 inhibitor | Colorimetric interference counterscreen, malachite green absorbance 630 nm | apparent inhibition (interference), % at 20 µM | 2,500 tested, under 10 active | AID 540313;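 active means inhibition of at least 30% at 20 µM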;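 further: compounds added after enzyme reaction finished so only phosphate colour detection is probed; plate controls were DMSO wells with completed Scp-1 reaction for no effect and substrate wells lacking enzyme for full effect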
Scp1 DSF: validation of human Scp-1 inhibitors by thermal shift binding; AID 540329; actives 25% (n = 1,500); Recombinant SCP1, Sypro Orange thermal shift Tm; shares compounds with Scp-1 inhibitor; thermal shift relative to vanadate control, % at 40 µM;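 active means substances whose mean melting-temperature shift, as a percentage of the reference inhibitor's shift, reaches about 5.3%, limit read from the data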;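 further: 0% = Tm of DMSO wells and 100% = Tm with sodium orthovanadate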
HKDC1 act conf2: confirmation of human HKDC1 activators; shares compounds with HKDC1 inhibitor; recombinant HKDC1, G6PDH/diaphorase resazurin fluorescence; stronger effect = lower value; inhibition, % at 20 µM; actives 14% (n = 740);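 active means inhibition at or below a set negative limit, negative inhibition meaning the enzyme was activated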
Beacon interf DR: beacon fluorescence artifact, dose response counter-screen; IC50, µM; shares compounds with DNMT1 inh; AID 602382; 200 tested, under 10 active; molecular beacon fluorescence, spectral interference counter-screen
DNMT1 inh conf: DNMT1 inhibition confirmation, single concentration; shares compounds with DNMT1 inh; DNMT1 molecular beacon HinP1I cleavage, fluorescence; inhibition, % at 10 µM; actives 8% (n = 2,300);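 active means average inhibition of at least 30% in the single-concentration confirmation test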
DNMT1 interf: counter-screen for DNMT1 inhibitors: spectral interference | shares compounds with DNMT1 inh | DNMT1 molecular beacon spectral interference counterscreen, fluorescence 485/520 | activation (fluorescence interference), % at 10 µM | actives 1% (n = 2,300) | AID 602387;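 active means activation of at least 30% at 10 µM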;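 further: DNMT1 catalytic domain with a HinP1I cleavage step and a FAM/dabcyl DNA beacon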
STEP conf: confirmation of human STEP phosphatase inhibitors. shares compounds with STEP block. recombinant STEP, OMFP fluorogenic substrate, fluorescence. actives 32% (n = 520). inhibition, % at 20 µM;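 further: 0% = enzyme with substrate plus DMSO and 100% = substrate without enzyme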
* hit, by the source's call; x = no result shown; ! = not confirmed by another sample. Unless noted, how the calls were made is not given here.

SMILES | LMPTP block | SUMO1-SIM PPI | Scp-1 inhibitor | DNMT1 inh | STEP block | HKDC1 inhibitor | Scp-1 conf | Scp-1 MG ctr | Scp1 DSF | others
Cc1cc(/C=C2\C(=O)NC(=O)N(c3ccccc3F)C2=O)c(C)n1-c1cc(C(=O)O)cc(C(=O)O)c1 | 1 | 13 | 55* | 87* | 42* | 2 | 32* | -15 | 9.9* | Beacon interf DR=>99;DNMT1 inh conf=27;DNMT1 interf=1
Cc1ccc2c(c1Cl)NC(C(=O)O)C1CC(Sc3ccccc3[N+](=O)[O-])C(Cl)C21 (centres undefined) | 42 | 30 | 60* | 71* | 5 | 10 | 65* | -16 | 18* | DNMT1 inh conf=22;DNMT1 interf=1
CN(C)S(=O)(=O)c1cccc(C(=O)N2CCC(C(=O)O)(c3ccccc3)CC2)c1 | 1 | 5 | 17 | 8 | -1 | -6 | x | x | x
CC1CCCC(C2(O)C(=O)Nc3ccccc32)C1=O (centres undefined) | -3 | 3 | 57* | -2 | -7 | -3 | 2 | -14 | x
COC(=O)C[C@]1(C(=O)OC)CN(C#N)N(c2ccc(Cl)cc2)C12c1ccccc1-c1ccccc12 | 3 | 2 | -9 | 1 | 2 | 87* | x | x | x | HKDC1 act conf2=62
CCOC(=O)c1c(-n2c(C)cc(C=C3C(=O)NC(=O)NC3=O)c2C)sc2c1CCCC2 | 3 | 30 | 0 | 44 | 1 | 41* | x | x | x | HKDC1 act conf2=30
COC(=O)[C@@H]1[C@@H](C(=O)OC)C2(c3ccccc3-c3ccccc32)N(c2ccc(Cl)cc2)N1C#N | 2 | 2 | -13 | -8 | 4 | 62* | x | x | x | HKDC1 act conf2=43
CC1=C(O)C(=O)C=C2C1=CC=C1C2(C)CCC2(C)C3CC(C)(C(=O)O)CCC3(C)CCC12C (centres undefined) | 2 | 12 | -8 | 36 | 0 | 27 | x | x | x
CC(C)c1ccc(N2C(=O)NC(=O)/C(=C/C=C/c3ccco3)C2=O)cc1 | 0 | 12 | 2 | 86* | 4 | 10 | x | x | x | DNMT1 inh conf=10;DNMT1 interf=5
CC(=O)N1CCCSC1=Nc1ccccc1 | -2 | 4 | -7 | 2 | 0 | -6 | x | x | x
C=CCNC(=O)c1c(N)n(Cc2ccco2)c2nc3ccccc3nc12 | 3 | 20 | 26 | 102* | 7 | 5 | x | x | x | DNMT1 inh conf=0;DNMT1 interf=-1
O=C1NC(=O)C(=Cc2ccc(SC3CCCCC3)o2)C(=O)N1 | 5 | 9 | 53* | 86* | 1 | 8 | 75* | -9 | -7 | DNMT1 inh conf=10;DNMT1 interf=0
CCCCCC(=O)N[C@@H](c1ccccc1)[C@@H](O)C(=O)O[C@H]1C[C@@]2(O)[C@@H](OC(=O)c3ccccc3)C3[C@](C)(C(=O)[C@H](O)C(=C1C)C2(C)C)[C@@H](OC1OCC(O)C(O)C1O)C[C@H]1OC[C@@]31OC(C)=O (some centres undefined) | 0 | 25 | -13 | -1 | -1 | -7 | -14 | -8 | x
O=C1NCN(c2ccccc2)C12CCN(C(c1ccccc1)c1nnnn1C1CCCC1)CC2 (centres undefined) | 2 | 5 | x | -4 | 3 | x | x | x | x
CCOP(=O)(OCC)C1(O)C(=O)Nc2ccccc21 (centres undefined) | -2 | -6 | -1 | 8 | -2 | -14 | x | x | x
C[C@]1(O)CCC2C3CC[C@H]4C[C@@H](OC(=O)[C@@H](N)CCCCN)CC[C@]4(C)C3CC[C@@]21C (some centres undefined) | -5 | -108 | x | -3 | -4 | x | x | x | x
CCOC(=O)[C@]12Cc3cc(Cl)ccc3[C@H]1N(CC(=O)OC)C(=O)c1ccccc12 | -3 | 11 | x | x | x | x | x | x | x
CCOc1ccc(N2C(=O)/C(=C\c3cccs3)C(=O)NC2=S)cc1 | x | x | 11 | x | x | 13 | x | x | x
COc1ccc(CN2C(=O)NC(=O)/C(=C/c3ccoc3)C2=O)cc1 | 24 | 32 | 72* | 101* | 68* | 6 | 71* | -13 | 1 | DNMT1 inh conf=11;DNMT1 interf=-1
CCOC(=O)[C@]12Cc3ccc4ccccc4c3[C@H]1N(Cc1ccccc1)C(=O)c1ccccc12 | 2 | 8 | x | x | x | x | x | x | x
CC1(C)C(=O)CCC2C1=CCC1C2CCC2(C)C(O)CCC12 (centres undefined) | 0 | 4 | -5 | -2 | 1 | -5 | x | x | x
O=C(O)CCn1cc(C=C2C(=O)NC(=S)NC2=O)c(-c2cccc(Cl)c2)n1 | 0 | 8 | 67* | 0 | -2 | 3 | 42* | -13 | -19
CCOC(=O)[C@]12Cc3c(cc(OC)c(OC)c3OC)[C@H]1N(C(C)C)C(=O)c1cc(OC)ccc12 | -1 | 16 | x | x | x | x | x | x | x
CCN(CC)P(=O)(NC(=O)C(Cl)(Cl)Cl)N(CC)CC.[Cl-].[Cl-].[Cl-].[Nd+3] | 44 | 107* | 101* | 27 | 87* | 6 | 70* | -17 | -8 | STEP conf=25*
CC[N+](C)(CC)CCCCOc1ccc2c(c1)C(=O)c1cc(OCCCC[N+](C)(CC)CC)ccc1-2 | 3 | -48 | 103* | 54* | 2 | 0 | 62* | -2 | 1 | Beacon interf DR=>99;DNMT1 inh conf=39*;DNMT1 interf=-7
CCN(CC)C(=O)c1ccc(N(Cc2ccccc2)S(C)(=O)=O)cc1 | 0 | 0 | -2 | -1 | 6 | -3 | x | x | x
O=C(O)c1ccccc1-c1ccc(C=C2C(=O)N(c3ccccc3)C(=S)N(c3ccccc3)C2=O)o1 | 4 | 24 | 58* | 28 | 4 | 6 | 54* | -11 | 2
CCC(C)NC(=O)c1c(N)n(CCCOC)c2nc3ccccc3nc12 (centres undefined) | 5 | 41* | -2 | 38 | 0 | 10 | x | x | x
CCCCN1C(=O)/C(=C/C=C/c2ccco2)C(=O)NC1=S | 6 | 24 | 74* | 107* | 15 | 3 | x | x | x | Beacon interf DR=>99;DNMT1 inh conf=23;DNMT1 interf=-3
